Paper PMC4929832 (Nature, 2016)

Tests used:
[1] = target: CLK1 (Homo sapiens, UniProt P49759); assay: kinase panel; format: biochemical
[2] = target: CK1-GAMMA3 (Homo sapiens, UniProt Q9Y6M4); assay: kinase panel; format: biochemical
[3] = target: Adrenergic Alpha 2C receptor (Homo sapiens, UniProt P18825); assay: Adrenergic Alpha 2C receptor assay; format: binding
[4] = target: MAP4K4 (Homo sapiens, UniProt O95819); assay: kinase panel; format: biochemical
[5] = target: NEK7 (Homo sapiens, UniProt Q8TDX7); assay: kinase panel; format: biochemical
[6] = target: FLT-3 (Homo sapiens, UniProt P36888); assay: kinase panel; format: biochemical
[7] = target: BMX (Homo sapiens, UniProt P51813); assay: kinase panel; format: biochemical
[8] = test system: exon19del/T790M EGFR mutant lung tumors (genetically engineered mice); assay: Mouse efficacy study, tumor volume by MRI; format: in vivo; details: EAI045 60 mg/kg with cetuximab 1 mg I.P. every other day
How it was run: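 Transgenic lung tumors were induced at 6 weeks of age: exon19del/T790M mice by doxycycline diet, L858R/T790M/C797S mice by intranasal Ad-Cre. The test compound in 10% NMP/90% PEG-300 was given at 60 mg/kg daily by oral gavage. […] MRI ran at baseline and every 2 weeks, and tumor volume was quantified in 3D at 4 weeks. Cohorts were non-blinded and not randomized.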

[9] = target: EPH-A2 (Homo sapiens, UniProt P29317); assay: kinase panel; format: biochemical
Sequence of EPH-A2 (P29317 24-976): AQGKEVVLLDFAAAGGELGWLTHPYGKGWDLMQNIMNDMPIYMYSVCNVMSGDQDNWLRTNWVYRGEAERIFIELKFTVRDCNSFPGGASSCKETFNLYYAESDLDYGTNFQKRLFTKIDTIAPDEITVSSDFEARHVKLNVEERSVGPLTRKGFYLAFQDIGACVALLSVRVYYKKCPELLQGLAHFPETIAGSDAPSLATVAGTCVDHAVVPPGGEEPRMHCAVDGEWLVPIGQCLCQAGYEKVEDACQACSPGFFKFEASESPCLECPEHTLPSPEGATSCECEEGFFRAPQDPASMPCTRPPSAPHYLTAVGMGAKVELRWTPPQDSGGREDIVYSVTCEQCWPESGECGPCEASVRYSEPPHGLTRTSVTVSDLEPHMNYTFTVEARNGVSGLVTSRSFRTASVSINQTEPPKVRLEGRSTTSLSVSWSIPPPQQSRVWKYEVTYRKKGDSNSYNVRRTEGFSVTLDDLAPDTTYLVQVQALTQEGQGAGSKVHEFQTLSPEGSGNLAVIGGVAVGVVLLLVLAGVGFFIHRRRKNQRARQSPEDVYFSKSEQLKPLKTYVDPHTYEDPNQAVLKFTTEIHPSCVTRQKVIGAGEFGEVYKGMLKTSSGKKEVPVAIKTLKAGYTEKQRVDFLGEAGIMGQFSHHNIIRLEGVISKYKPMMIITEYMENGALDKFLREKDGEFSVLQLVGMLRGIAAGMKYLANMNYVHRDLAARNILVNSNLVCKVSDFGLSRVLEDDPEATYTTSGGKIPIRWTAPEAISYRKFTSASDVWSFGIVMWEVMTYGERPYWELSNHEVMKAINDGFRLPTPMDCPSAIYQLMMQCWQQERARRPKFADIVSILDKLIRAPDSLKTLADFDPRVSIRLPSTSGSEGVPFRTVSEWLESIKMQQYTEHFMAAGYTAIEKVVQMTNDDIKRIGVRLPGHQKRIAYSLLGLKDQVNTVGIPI

[10] = target: Muscarinic M2 (Homo sapiens, UniProt P08172); assay: Muscarinic M2 calcium flux assay with ATP priming; format: cell-based
[11] = target: TSSK1 (Homo sapiens, UniProt Q9BXA7); assay: kinase panel; format: biochemical
[12] = target: NDR2 (Homo sapiens, UniProt Q9Y2H1); assay: kinase panel; format: biochemical
[13] = target: DYRK4 (Homo sapiens, UniProt Q9NR20); assay: kinase panel; format: biochemical
[14] = test system: CK1; assay: kinase panel; format: biochemical; details: CK1, 1 μM
[15] = test system: CK2; assay: kinase panel; format: biochemical; details: CK2, 1 μM
[16] = test system: L858R/T790M-mutant lung cancer (genetically engineered mice); assay: Mouse efficacy study, tumor volume by MRI; format: in vivo; details: EAI045 alone 60 mg/kg oral once daily, 4 weeks
[17] = target: CLK3 (Homo sapiens, UniProt P49761); assay: kinase panel; format: biochemical
Sequence of CLK3 (P49761 whole entry): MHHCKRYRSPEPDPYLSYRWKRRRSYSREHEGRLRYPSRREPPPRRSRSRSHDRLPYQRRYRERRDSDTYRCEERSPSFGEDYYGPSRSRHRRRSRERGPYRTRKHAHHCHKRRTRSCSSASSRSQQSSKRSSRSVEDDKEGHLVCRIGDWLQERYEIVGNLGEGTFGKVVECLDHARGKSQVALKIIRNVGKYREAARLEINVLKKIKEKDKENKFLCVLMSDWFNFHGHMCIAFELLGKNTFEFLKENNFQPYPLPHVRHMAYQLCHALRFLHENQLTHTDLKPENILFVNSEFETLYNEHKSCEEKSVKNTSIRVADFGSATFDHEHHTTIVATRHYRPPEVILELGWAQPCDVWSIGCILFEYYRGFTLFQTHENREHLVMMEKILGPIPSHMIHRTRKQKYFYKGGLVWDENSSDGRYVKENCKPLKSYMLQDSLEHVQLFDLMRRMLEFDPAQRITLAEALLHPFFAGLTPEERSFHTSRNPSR

[18] = target: MET (Homo sapiens, UniProt P08581); assay: kinase panel; format: biochemical
[19] = target: CLK2 (Homo sapiens, UniProt P49760); assay: kinase panel; format: biochemical
[20] = target: DYRK3 (Homo sapiens, UniProt O43781); assay: kinase panel; format: biochemical
[21] = target: DAPK3 (Homo sapiens, UniProt O43293); assay: kinase panel; format: biochemical
[22] = target: TBK1 (Homo sapiens, UniProt Q9UHD2); assay: kinase panel; format: biochemical
[23] = target: PAK2 (Homo sapiens, UniProt Q13177); assay: kinase panel; format: biochemical
[24] = target: RSK4 (Homo sapiens, UniProt Q9UK32); assay: kinase panel; format: biochemical
[25] = target: SLK (Homo sapiens, UniProt Q9H2G2); assay: kinase panel; format: biochemical
[26] = test system: HaCaT cells; assay: Proliferation assay; format: cell-based; details: Homo sapiens, 72 h, read-out: EC50 Proliferation
How it was run: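 Cells were maintained in 10% FBS/RPMI with penicillin/streptomycin and plated at 500 cells/well in 10% FBS RPMI. Serially diluted test compound was pin-transferred. Viability was read after 3 days by CellTiter-Glo luminescence and normalized to 0.1% DMSO-treated cells and empty wells. EC50 was obtained by non-linear regression curve fitting.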

[27] = target: LOK (Homo sapiens, UniProt O94804); assay: kinase panel; format: biochemical
[28] = target: AXL (Homo sapiens, UniProt P30530); assay: kinase panel; format: biochemical
[29] = target: ABL1 (Homo sapiens, UniProt P00519); assay: kinase panel; format: biochemical
[30] = target: Adenosine 3 receptor (Homo sapiens, UniProt P0DMS8); assay: Adenosine 3 receptor binding assay
[31] = target: LIMK1 (Homo sapiens, UniProt P53667); assay: kinase panel; format: biochemical
Sequence of LIMK1 (P53667 whole entry): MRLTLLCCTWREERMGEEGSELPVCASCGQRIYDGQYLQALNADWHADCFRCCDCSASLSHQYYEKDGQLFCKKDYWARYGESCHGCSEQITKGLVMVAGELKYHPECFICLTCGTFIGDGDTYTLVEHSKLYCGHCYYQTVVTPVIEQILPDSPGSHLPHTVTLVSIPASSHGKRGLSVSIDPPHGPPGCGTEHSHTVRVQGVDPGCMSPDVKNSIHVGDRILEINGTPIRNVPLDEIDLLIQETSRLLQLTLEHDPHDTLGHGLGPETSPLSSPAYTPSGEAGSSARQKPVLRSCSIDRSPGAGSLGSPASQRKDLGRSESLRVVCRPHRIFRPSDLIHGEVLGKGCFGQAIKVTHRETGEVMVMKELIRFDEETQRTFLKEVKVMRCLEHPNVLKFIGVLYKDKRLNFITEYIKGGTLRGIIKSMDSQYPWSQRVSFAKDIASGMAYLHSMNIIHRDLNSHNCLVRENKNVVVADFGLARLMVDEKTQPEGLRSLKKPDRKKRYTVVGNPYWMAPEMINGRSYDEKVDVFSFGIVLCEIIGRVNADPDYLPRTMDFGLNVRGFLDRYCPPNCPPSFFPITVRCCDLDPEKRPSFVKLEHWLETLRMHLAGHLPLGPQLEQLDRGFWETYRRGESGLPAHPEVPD

[32] = target: BRAF (Homo sapiens, UniProt P15056); assay: kinase panel; format: biochemical
[33] = target: KIT (Homo sapiens, UniProt P10721); assay: kinase panel; format: biochemical
[34] = target: GRK5 (Homo sapiens, UniProt P34947); assay: kinase panel; format: biochemical
[35] = target: PASK (Homo sapiens, UniProt Q96RG2); assay: kinase panel; format: biochemical
[36] = target: AKT2 (Homo sapiens, UniProt P31751); assay: kinase panel; format: biochemical
[37] = target: SPHK1 (Homo sapiens, UniProt Q9NYA1); assay: kinase panel; format: biochemical
Sequence of SPHK1 (Q9NYA1 whole entry): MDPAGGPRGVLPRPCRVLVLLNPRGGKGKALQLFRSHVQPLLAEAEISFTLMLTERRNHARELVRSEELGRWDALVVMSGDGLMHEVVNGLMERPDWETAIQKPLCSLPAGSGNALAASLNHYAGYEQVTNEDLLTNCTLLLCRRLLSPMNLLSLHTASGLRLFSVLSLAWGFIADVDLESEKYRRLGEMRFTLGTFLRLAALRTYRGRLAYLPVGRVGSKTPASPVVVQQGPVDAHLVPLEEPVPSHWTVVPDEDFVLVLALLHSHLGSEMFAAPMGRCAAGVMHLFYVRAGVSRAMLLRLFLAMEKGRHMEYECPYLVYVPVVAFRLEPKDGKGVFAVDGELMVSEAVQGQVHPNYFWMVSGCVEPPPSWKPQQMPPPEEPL

[38] = target: MUSK (Homo sapiens, UniProt O15146); assay: kinase panel; format: biochemical
[39] = target: PRKD2 (Homo sapiens, UniProt Q9BZL6); assay: kinase panel; format: biochemical
Sequence of PRKD2 (Q9BZL6 whole entry): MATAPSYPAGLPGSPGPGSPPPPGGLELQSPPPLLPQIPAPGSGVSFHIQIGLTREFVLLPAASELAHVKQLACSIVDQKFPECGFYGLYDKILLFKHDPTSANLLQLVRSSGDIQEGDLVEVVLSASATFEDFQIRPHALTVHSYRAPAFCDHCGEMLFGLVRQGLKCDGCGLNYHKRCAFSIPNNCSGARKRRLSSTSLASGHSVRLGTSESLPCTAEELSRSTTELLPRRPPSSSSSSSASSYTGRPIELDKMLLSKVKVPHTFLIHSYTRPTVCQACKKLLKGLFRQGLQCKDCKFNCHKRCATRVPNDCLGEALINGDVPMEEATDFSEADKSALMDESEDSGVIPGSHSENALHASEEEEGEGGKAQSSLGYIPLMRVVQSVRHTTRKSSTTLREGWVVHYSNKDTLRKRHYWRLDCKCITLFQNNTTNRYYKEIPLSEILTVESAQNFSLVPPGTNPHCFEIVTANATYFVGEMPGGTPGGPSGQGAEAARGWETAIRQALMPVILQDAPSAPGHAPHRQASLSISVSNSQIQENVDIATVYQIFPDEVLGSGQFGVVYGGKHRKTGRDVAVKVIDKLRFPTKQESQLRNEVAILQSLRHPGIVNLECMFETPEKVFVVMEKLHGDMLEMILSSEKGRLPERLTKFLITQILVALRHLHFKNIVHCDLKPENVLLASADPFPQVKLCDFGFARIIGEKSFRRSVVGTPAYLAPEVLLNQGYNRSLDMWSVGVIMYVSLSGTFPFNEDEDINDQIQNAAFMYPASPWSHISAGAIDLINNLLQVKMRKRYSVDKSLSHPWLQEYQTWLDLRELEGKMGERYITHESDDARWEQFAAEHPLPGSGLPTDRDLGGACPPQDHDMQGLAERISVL

[40] = target: Muscarinic M1 receptor (Homo sapiens, UniProt P11229); assay: Muscarinic M1 receptor assay; format: binding

Sequence of Adrenergic Alpha 2C receptor (P18825 whole entry): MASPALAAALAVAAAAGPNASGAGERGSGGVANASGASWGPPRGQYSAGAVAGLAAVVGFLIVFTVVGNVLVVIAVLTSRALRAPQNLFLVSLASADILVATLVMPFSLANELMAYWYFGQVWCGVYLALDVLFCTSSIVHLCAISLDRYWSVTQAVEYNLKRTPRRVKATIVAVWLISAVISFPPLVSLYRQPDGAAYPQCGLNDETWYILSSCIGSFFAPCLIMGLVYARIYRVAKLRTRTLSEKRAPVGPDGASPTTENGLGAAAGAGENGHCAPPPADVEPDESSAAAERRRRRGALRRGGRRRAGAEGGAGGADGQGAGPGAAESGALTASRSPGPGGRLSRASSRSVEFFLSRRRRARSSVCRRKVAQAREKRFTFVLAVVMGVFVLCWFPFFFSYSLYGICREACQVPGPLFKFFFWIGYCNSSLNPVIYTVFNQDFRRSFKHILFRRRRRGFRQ
Sequence of MAP4K4 (O95819 whole entry): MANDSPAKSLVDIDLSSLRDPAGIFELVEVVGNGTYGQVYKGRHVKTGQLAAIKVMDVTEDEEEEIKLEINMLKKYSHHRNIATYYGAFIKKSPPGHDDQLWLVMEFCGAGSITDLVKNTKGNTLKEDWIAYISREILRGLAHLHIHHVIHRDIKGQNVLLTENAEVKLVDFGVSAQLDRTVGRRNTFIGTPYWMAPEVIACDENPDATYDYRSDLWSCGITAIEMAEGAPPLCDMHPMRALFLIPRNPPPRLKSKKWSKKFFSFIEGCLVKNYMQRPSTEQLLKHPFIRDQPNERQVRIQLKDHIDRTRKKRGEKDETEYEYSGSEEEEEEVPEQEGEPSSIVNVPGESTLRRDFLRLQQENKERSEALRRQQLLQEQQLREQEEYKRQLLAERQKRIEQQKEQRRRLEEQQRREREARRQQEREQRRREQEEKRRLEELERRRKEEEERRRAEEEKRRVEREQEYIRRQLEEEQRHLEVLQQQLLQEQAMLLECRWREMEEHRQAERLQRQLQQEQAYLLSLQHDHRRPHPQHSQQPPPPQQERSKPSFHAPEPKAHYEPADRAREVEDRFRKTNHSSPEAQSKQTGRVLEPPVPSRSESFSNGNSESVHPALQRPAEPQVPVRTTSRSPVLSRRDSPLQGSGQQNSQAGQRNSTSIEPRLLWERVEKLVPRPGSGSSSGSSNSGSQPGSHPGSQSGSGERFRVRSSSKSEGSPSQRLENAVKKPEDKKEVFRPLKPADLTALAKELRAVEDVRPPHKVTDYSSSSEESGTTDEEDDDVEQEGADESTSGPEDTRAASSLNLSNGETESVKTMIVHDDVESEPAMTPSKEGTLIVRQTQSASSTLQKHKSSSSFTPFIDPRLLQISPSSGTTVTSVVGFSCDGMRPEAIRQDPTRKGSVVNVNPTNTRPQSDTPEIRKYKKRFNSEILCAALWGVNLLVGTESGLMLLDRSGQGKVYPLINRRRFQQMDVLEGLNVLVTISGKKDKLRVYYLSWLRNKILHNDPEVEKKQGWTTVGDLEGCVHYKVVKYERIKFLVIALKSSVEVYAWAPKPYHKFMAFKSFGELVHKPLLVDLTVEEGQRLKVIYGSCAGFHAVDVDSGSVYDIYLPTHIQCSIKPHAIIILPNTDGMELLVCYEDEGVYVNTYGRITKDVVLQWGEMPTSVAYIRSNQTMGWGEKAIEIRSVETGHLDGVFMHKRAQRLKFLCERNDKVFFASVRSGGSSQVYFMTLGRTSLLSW

With `O=C(Nc1nccs1)C(c1cc(F)ccc1O)N1Cc2ccccc2C1=O` (stereo not shown) [EAI045, 2-(5-fluoro-2-hydroxyphenyl)-2-(1-oxo-2,3-dihydro-1H-isoindol-2-yl)-N-(1,3-thiazol-2-yl)acetamide] the inhibition at 1 µM [1] was 0%, the inhibition at 1 µM [2] was 6% and the IC50 [3] was over 30 µM. The inhibition at 1 µM [4] was 2%, the inhibition at 1 µM [5] was 0% and the inhibition at 1 µM [6] was 0%. The inhibition at 1 µM [7] was 1%, the tumor response [8] was “failed to respond” and the inhibition at 1 µM [9] was 7%. For the same compound, the IC50 [10] was over 30 µM, the inhibition at 1 µM [11] was 2% and the inhibition at 1 µM [12] was 0%. For the same compound, the inhibition at 1 µM [13] was 1%, the “% inhibition” value [14] was 0% and the “% inhibition” value [15] was 0%. The tumor response [16] was “did not respond”, the inhibition at 1 µM [17] was 0% and the inhibition at 1 µM [18] was 0%. It also gave an inhibition at 1 µM [19] of 1%, an inhibition at 1 µM [20] of 2% and an inhibition at 1 µM [21] of 1%. It also gave an inhibition at 1 µM [22] of 3%, an inhibition at 1 µM [23] of 0% and an inhibition at 1 µM [24] of 0%. For the same compound, the inhibition at 1 µM [25] was 0%, the EC50 [26] was over 10 µM and the inhibition at 1 µM [27] was 1%. It also gave an inhibition at 1 µM [28] of 4%, an inhibition at 1 µM [29] of 1% and an IC50 [30] of over 30 µM. For the same compound, the inhibition at 1 µM [31] was 0%, the inhibition at 1 µM [32] was 0% and the inhibition at 1 µM [33] was 0%. The inhibition at 1 µM [34] was 0%, the inhibition at 1 µM [35] was 1% and the inhibition at 1 µM [36] was 0%. It also gave an inhibition at 1 µM [37] of 0%, an inhibition at 1 µM [38] of 0% and an inhibition at 1 µM [39] of 2%. For the same compound, the IC50 [40] was over 30 µM.
